# Shown are actives, neighbours in structure and some others; about 2.5% of the full set was active somewhere.
# NLRP3 yeast inh = NALP3 inflammasome inhibitors in reconstituted yeast, primary screen, luminescence, uHTS | Yeast reconstituted NLRP3/ASC/caspase-1, beta-gal luminescence, 24 h | hit rate 0.39% among 330,000 | inhibition, % at 10 µM;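 active means inhibition of 50% or more; inactive means inhibition below 50%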;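 further: plate controls were induced DMSO wells for no effect and uninduced yeast grown without galactose for full effect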
# MC4R ag barr = MC4R agonists recruiting beta-arrestin, primary screen, cell-based, luminescence, agonist arm of biased-ligand search; U2OS MC4R beta-arrestin complementation; percent of melanotan II response, DMSO zero; activation, % at 8.9 µM; hit rate 0.98% among 360,000;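 active means activation above a per-plate cutoff, the mean activation of sample wells on that plate plus 3 SD, cut at about 8% in these data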
# Target sequence (P32245 whole entry, looked up): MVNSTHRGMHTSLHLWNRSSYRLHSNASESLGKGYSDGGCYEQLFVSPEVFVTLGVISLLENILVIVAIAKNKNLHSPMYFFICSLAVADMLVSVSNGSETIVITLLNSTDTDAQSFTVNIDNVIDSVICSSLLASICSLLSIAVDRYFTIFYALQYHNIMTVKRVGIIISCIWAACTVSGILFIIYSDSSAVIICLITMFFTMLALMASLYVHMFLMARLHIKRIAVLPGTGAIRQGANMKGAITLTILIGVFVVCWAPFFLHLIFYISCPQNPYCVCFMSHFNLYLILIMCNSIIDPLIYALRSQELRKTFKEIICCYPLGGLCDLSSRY
# MC4R antag cAMP = MC4R antagonists of cAMP signaling, primary screen, cell-based, TR-FRET, antagonist arm of biased-ligand search; hit rate 0.48% among 360,000; MC4R-expressing cells, MTII-stimulated cAMP, LANCE TR-FRET; inhibition, % at 6.5 µM; Melanocortin receptor 4 (Homo sapiens), P32245;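 active means inhibition above its plate's cutoff, the mean of tested wells on that plate plus 3 SD, cut at about 29% in these data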;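 further: 0% = Melanotan II alone and 100% = Melanotan II plus saturating MCL0020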
#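 Assay system: human MC4R-expressing U2OS cells; reagent: Melanotan II stimulation of cells; dosing: 6.5 µM single dose; timing: compound 30 min, challenge 1 h, detection 1 h; signal: TR-FRET cAMP assay; replicates: one well per compound, no replicates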
# A1 inh = caspase 3/7 activation in MEF A1-2A-BIM cells, primary screen, A1 inhibitor project, cell-based, luminescence, HTS | AID 2462, 2010 | Caspase-Glo 3/7 luminescence, 3 h; percent of clofoctol response, vehicle zero | hit rate 0.066% among 330,000 | caspase activation, % (concentration not given with the values);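 active means over half of replicate activation scores above 10%, or exactly half above 10 with the replicate mean above 10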
# TbMetRS inhib = T. brucei MetRS inhibitors, primary screen, biochemical, luminescence; methionyl-tRNA synthetase (Trypanosoma brucei brucei); purified T. brucei MetRS, ATP depletion, Kinase-Glo luminescence; inhibition, % at 11.9 µM; hit rate 0.4% among 360,000;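 active means inhibition above a per-plate cutoff of the control wells' mean inhibition plus 3 SD, cut at about 5.5% in these data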;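 further: 0% = DMSO wells median and 100% = median of wells with control inhibitor compound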
#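 System: purified T. brucei MetRS enzyme / Detection: Kinase-Glo luciferase luminescence reporting remaining unconsumed ATP / Medium: HEPES buffer with MgCl2, KCl, DTT, spermine, BSA, pyrophosphatase / Replication: singlicate, one well per compound / Evaluation: percent inhibition relative to median high and low control wells / Schedule: 2 h aminoacylation at 25 °C after 15 min preincubation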
# NALP1 inh = NALP1 inflammasome inhibitors in reconstituted yeast, colorimetric, S. cerevisiae, triplicate retest | S. cerevisiae NALP1/ASC/caspase-1 growth, X-gal OD620, 72 h | inhibition, % at 10 µM | hit rate 0.61% among 280,000; in the data active means inhibition mostly above about 24%, no sharp cut-off; inactive means mostly below about 32%
# An asterisk follows results filed as active; i = inactive; · = not tested or not shown; ! = a repeat was not active.
SMILES,NLRP3 yeast inh,MC4R ag barr,MC4R antag cAMP,A1 inh,TbMetRS inhib,NALP1 inh
C#CCN1C=CC(=O)[C@@H](OC(=O)NCCC)[C@H]1c1ccccc1Br,·,-0.2,-3.6,·,0.1,·
CCc1ccc(C(O)c2ncc(-c3ccc(C(F)(F)F)cc3)[nH]2)cc1 (centres undefined),·,9.2*,15.4,·,-0.5,·
O=C(N/N=C\c1ccc(-c2ccccc2[N+](=O)[O-])o1)C1COc2cc3ccccc3cc2O1 (centres undefined),13.3,-0.7,2.6,-0.2,10.4*,25.3
O=C(CC1Sc2ncnn2C1=O)Nc1ccc(Br)cc1 (centres undefined),1.8,-1.4,12.8,0.1,-0.5,85.0*
CC[C@]12c3[nH]c4ccc(OC)cc4c3CCN1C(=O)C(CC(=O)NCCc1ccccn1)C[C@@H]2C(=O)N1CCN(C(=O)C2CC2)CC1 (some centres undefined),·,-0.4,5.2,·,-0.9,·
COc1ccc(/C=N/NC(=O)c2ccc(Cl)cc2)cc1Cn1cc(Cl)cn1,10.0,8.7*,0.0,-0.4,-0.4,30.7
C=CCc1ccccc1OCC(O)CN1CCN(c2ccc(OC)cc2)CC1 (centres undefined),8.4,8.7*,22.2,-0.3,0.2,12.6
CCOC(=O)N1CCN(C(=O)C[C@@H]2C[C@@]3(C(=O)OC)CCCCC=C3N(Cc3ccccc3)C2=O)CC1,·,·,·,·,-0.2,·
CC(C)(C)NC(=O)C1c2ccccc2OCC(=O)N1Cc1ccco1 (centres undefined),·,·,·,·,-0.3,·
Cc1cccc(OCC(=O)O/N=C(\N)c2ccc(Cl)cc2)c1,24.2,11.6*,-1.8,-0.7,-0.2,-9.8
Cc1cccc(NC(=O)NNC(=O)c2cc(-c3ccccc3Cl)nc3ccccc23)c1,14.8,-1.2,4.9,2.5,-1.0,-4.6
C#CCn1cc(/C=N/Nc2nc3ccccc3[nH]2)c2ccccc21,15.3,1.4,-1.4,-0.7,9.0*,19.5
COc1ccc(-c2ccc3c(c2)S(=O)(=O)c2cccc(C(=O)O)c2C3=O)cc1OC,16.2,0.2,0.9,-0.1,-0.5,·
Oc1[nH]c2ccccc2c1N=Nc1nc(Nc2ccccc2)nc(N2CCOCC2)n1,8.8,1.4,28.5*,0.3,0.2,·
COc1cc(/C=C/C(=O)c2ccc3c(c2)OCO3)cc(Cl)c1O,-4.6,-2.3,19.4,0.4,0.3,-9.5
CCCc1nn(C)c(C(=O)Nc2cccc(C)c2)c1Cl,27.6,5.1,1.9,-1.0,-0.6,46.3*
CC(C)(C#N)Nc1ccccc1,17.7,-1.4,-3.3,0.1,-0.9,17.5*
N#CCC(CNc1ncc(C(F)(F)F)cc1Cl)OC(=O)c1ccc(Cl)cc1 (centres undefined),19.1,0.0,-0.1,0.7,-0.4,-0.7
CCOC(=O)N1CCN(C(=O)c2cc3ccc(OC)cc3[nH]2)CC1,2.4,-2.3,9.2,0.2,0.0,-0.7
COc1ccc(C#Cc2c(-c3ccsc3)oc3ccc(N4CCOCC4)cc23)cc1,7.5,0.2,-0.7,0.9,-0.3,·
CCOCc1c(C(=O)Nc2cc(OCC)c(N3CCOCC3)cc2OCC)oc2ccccc12,11.2,-2.4,-5.2,1.1,0.1,36.0*
CCCCN1C(=O)C(=O)N(CC(=O)N2CCc3ccccc32)C1=O,5.1,0.4,2.6,0.5,-0.1,·
O=C(Nc1ccc(F)cc1)N1CCN(C(=O)C2CCCO2)CC1 (centres undefined),28.7,-0.6,-0.8,-0.4,-0.2,34.0*
O=C(CNC(=O)c1[nH]cnc1C(=O)NC(c1ccccc1)c1ccccc1)OCc1ccccc1,0.7,-0.8,12.3,-0.7,-0.5,16.6
O=C(C[C@H]1C[C@H](C(=O)N2CCCCC2)[C@@]2(CCc3ccccc3)c3[nH]c4cc(-c5ccco5)ccc4c3CCN2C1=O)NCc1cccc(C(F)(F)F)c1,·,-0.2,2.2,·,-0.1,·
SMILES,NLRP3 yeast inh,MC4R ag barr,MC4R antag cAMP,A1 inh,TbMetRS inhib,NALP1 inh
CCOc1ccc(Nc2cc(C)nc3nc(C)nn23)cc1,-0.5,-0.3,2.3,5.2*,2.4,20.5
O=S(=O)(NC1CC1)c1ccc(S(=O)(=O)N2CCN3CCCC3C2)cc1 (centres undefined),4.5,-0.5,-0.6,0.7,-0.3,-11.7
Oc1ccccc1N=Cc1sc2ccccc2c1Cl,28.7,-1.6,-0.9,0.2,-0.7,53.7*
C=CCNC(=O)c1c(N)n(-c2ccc3c(c2)OCO3)c2nc3ccccc3nc12,15.5,8.7*,3.2,1.1,-1.2,13.3
O=C(Nc1ncccc1O)c1ccc(Oc2ccccc2)cc1,33.1,-0.9,-0.2,0.2,-0.3,43.4*
C(=C\c1nc(N2CCCCCC2)c2ccccc2n1)/c1ccccc1,27.4,-2.9,2.1,-1.9,-0.6,57.0*
CC1CN=C(c2ccccc2)O1 (centres undefined),·,-0.4,7.8,·,-0.2,·
Cc1ccc(S(=O)(=O)N2CCN(S(=O)(=O)N3CCOCC3)CC2)c(C)c1,-2.0,0.2,-7.6,-0.6,-0.6,42.8*
COc1ccc(CCN(C)C(=O)c2c(C)noc2C)cc1OC,11.5,-0.2,-2.3,-0.4,-0.2,·
CCOc1ccc(NC(=O)/C(C#N)=C\c2ccc(N3CCCC3)c(C)c2)cc1,·,13.2*,0.2,·,-0.3,·
COc1ccc(C(=O)N2CCCCC2c2cc(C(=O)Nc3cccc(C#N)c3)no2)cc1 (centres undefined),·,-0.4,-2.7,·,0.4,·
COCCNc1nc(-c2ccc(OC)cc2)c(-c2ccc(OC)cc2)s1,22.8,-3.9,3.1,-0.4,-0.7,35.1*
OCCN(CCO)c1ccc2ccccc2c1,-4.6,-1.7,2.4,-0.4,-0.7,-13.1
O=C(Nc1ccc(Cl)cc1)c1nc[nH]c1C(=O)NCCCNC(=O)c1[nH]cnc1C(=O)Nc1ccc(Cl)cc1,5.9,·,·,12.9*,·,·
Cc1cccc(C)c1NC(=O)c1cccc(COc2cc(Cl)ccc2Cl)c1,2.0,12.5*,-4.2,-0.2,-1.0,8.1
CNc1nc(Nc2ccc([N+](=O)[O-])cc2)nc(OCC(F)(F)F)n1,13.9,1.3,14.6,0.6,-0.7,9.1
COCCCNCCCOc1ccc(Cl)cc1C(C)(C)C,32.9,10.1*,-2.3,0.7,0.6,-15.7
COc1ccc(NC(=S)N2CCN(C(=O)C3CCCO3)CC2)cc1 (centres undefined),16.9,-3.0,9.0,0.4,-0.2,-15.2
OC(COC(c1ccc(Cl)cc1)c1ccc(Cl)cc1)CN1CCN(c2ccccn2)CC1 (centres undefined),19.5,3.6,-5.2,-0.7,-0.6,44.7*
